Measured values taken from paper PMC11977460 (European Heart Journal Open, 2025).

Assays:
[1] = regulated by clearance receptor (NPR-C) and peptidases; cited from earlier work
[2] = system: high-fat/streptozotocin-induced Type 2 diabetic (T2D) rats; test: Blood glucose and physiological parameters; type: in vivo, rat; settings: for food intake / urine output / water intake / body weight: T2D animals, Supplementary Figures S1 and S2; for food intake / urine output / water intake: 24 h metabolic cages; for fasting plasma glucose at Week 6: first set, untreated T2D rose further to ≈500 mg·dL−1 at Week 6
Method in brief: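 Male Wistar rats, 12 months old, 450 ± 25 g. Type 2 diabetes induced by a 60% kcal lard diet for 4 weeks, then three i.p. STZ doses of 40 mg·kg−1 (citrate, pH 4.5) on consecutive days; shams received citrate. Tail glucose was read by glucometer in conscious restrained rats after a 12-h fast. Treatment ran 6 weeks; rats were held singly in metabolic cages for 24 h before the end.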

[3] = system: myocardial fibrosis in T2D rat hearts; test: Myocardial fibrosis histology and immunofluorescence; type: in vivo; settings: first set, 2 pmol·kg−1·min−1 s.c., 6 weeks; for decrease in WGA staining (extracellular matrix): n = 5-6; for decrease in Masson's trichrome staining: n = 6
[4] = system: cultured rat cardiac fibroblasts; test: MTT proliferation assay; type: cell-based; settings: 100 pM, 24 h, n = 6 independent cultures
Method in brief: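 Ventricular fibroblasts came from normal Wistar rats by collagenase type V digestion and differential centrifugation, then were selected by 2-h adhesion in DMEM with 10% heat-inactivated FBS. On day 5 of culture, cells were exposed to peptide at 100 pM for 24 h. MTT (0.5 mg·mL−1 in Tyrode) was added for 1 h at 37°C and formazan dissolved in DMSO for absorbance reading. Six independent cultures were run.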

[5] = system: cultured rat cardiac fibroblasts; test: Sircol collagen secretion assay on cell supernatants; type: cell-based; settings: 100 pM, 24 h, n = 6 independent cultures
Method in brief: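 Rat ventricular fibroblasts, isolated by collagenase digestion, were adhesion-selected and cultured 5 days in DMEM with 10% FBS. They were then exposed to peptide at 100 pM for 24 h. Culture supernatants were used directly in the Sircol dye-binding assay, with pellets rinsed and dissolved in alkali reagent; collagen was read against standards. Six independent cultures were run.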

[6] = system: SMAD2/3, NFATc3, ERK1/2, JNK, PKG/VASP in T2D rat hearts; type: in vivo; settings: for cardiac cGMP-dependent pathway PKG/VASP (VASP phosphorylation): western blot, T2D lowered VASP phosphorylation by ≈60%
Method in brief: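 Ventricles came from diabetic rats after 6 weeks of peptide infusion (2 pmol·kg−1·min−1) or sacubitril in drinking water (18 mg·kg−1·day−1). Tissue was lysed in RIPA with protease and phosphatase inhibitors and protein assayed by Bradford. Western blots: 12% SDS-PAGE, PVDF, 5% BSA block, primaries overnight at 4°C, GAPDH reference, three blots per condition. Antibody arrays: 5 µg protein dot-blotted onto PVDF, then probed with GAPDH as internal control.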

[7] = system: ANP/cGMP concentrations in T2D rats; test: Cardiac and plasma ANP/cGMP measurement by ELISA; type: in vivo, rat; settings: for increase in cardiac cGMP levels vs. T2D: acetylated samples, T2D tended to decrease ≈50%, n = 4-6; for increase in ANP plasma concentration: non-significant for MANP, P = 0.0967
[8] = system: mongrel dogs; settings: mongrel dogs following peptide administration; cited from earlier work
[9] = molecular target: insulin-degrading enzyme (IDE); settings: relative to ANP; cited from earlier work
[10] = system: cultured rat cardiac fibroblasts; test: Western blots of SMAD2/3 and PKG/VASP in high-glucose-treated fibroblasts; type: cell-based; settings: high glucose 24 h with 100 pM peptide, western blot; for decrease in SMAD2 phosphorylation levels: n = 3; for activation of PKG/VASP pathway (VASP phosphorylation at serine 239): n = 5
Method in brief: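 Day-5 cultures of rat ventricular fibroblasts were given high glucose for 24 h, with or without peptide at 100 pM. Cells were lysed in RIPA with protease and phosphatase inhibitors, and proteins were separated by 12% SDS-PAGE and blotted to PVDF. Membranes were blocked in 5% BSA and probed overnight at 4°C, with GAPDH as housekeeper. Blots came from three or five independent cultures.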

[11] = system: neprilysin (NEP); settings: cited from earlier work
[12] = system: cardiac collagen in T2D rat hearts; type: in vivo; settings: first set; Sircol assay; 2 pmol·kg−1·min−1 s.c., 6 weeks; n = 5-6
Method in brief: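 Ventricular tissue came from diabetic rats after 6 weeks of pump-delivered peptide at 2 pmol·kg−1·min−1. Tissue was homogenized in acid-pepsin and reacted with Sircol dye. Collagen-dye pellets were spun down, rinsed with acetic acid and dissolved in alkali reagent. Soluble collagen was read as absorbance at 550 nm against standards.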

[13] = first set, ELISA on ventricular tissue, 2 pmol·kg−1·min−1 s.c., 6 weeks, n = 6

Compound | half-life [1] [min] | food intake [2] | urine output [2] | water intake [2] | body weight [2] | fasting plasma glucose at Week 6 ([2]; T2D rats) | decrease in WGA staining (extracellular matrix) [3] | decrease in Masson's trichrome staining [3] | decrease in fibroblast proliferation [4] | decrease in collagen secretion [5] | cardiac cGMP-dependent pathway PKG/VASP (VASP phosphorylation) ([6]; first set, n = 3) | increase in cardiac ANP levels vs. T2D [7, 13] | increase in cardiac cGMP levels vs. T2D ([7]; first set, ELISA) | increase in ANP plasma concentration ([7]; first set, ELISA, n = 6) | increase in plasma ANP [8] [fold] | increase in plasma cGMP [8] [fold] | decrease in SMAD2 phosphorylation levels [10] | activation of PKG/VASP pathway (VASP phosphorylation at serine 239) [10] | increase in cardiac ANP levels vs. T2D ([7]; second set, ELISA, n = 5-7) | other results
brain natriuretic peptide [BNP] | 20 | – | – | – | – | – | – | – | – | – | – | – | – | – | – | – | – | – | – | –
M-atrial natriuretic peptide [MANP] | – | reduced | reduced | reduced | without affecting the body weight | remained unchanged | ≈ 75% | ≈ 80% | ≈ 20% | ≈ 30% | restored this pathway | ≈ 2 fold | ≈ 5 fold | ≈ 20% | ~1.5 | ~1.5 | ≈ 55% | ≈ 2.3 fold | – | cardiac NFATc3 activation (phosphorylated inactivated protein levels) ([6]; first set, antibody array vs T2D controls, n = 4): significantly reduced NFATc3 activation; cardiac ERK1/2 activation (pERK/ERK) ([6]; first set, antibody array, T2D hearts, n = 4): markedly attenuated; lower SMAD3 phosphorylation levels compared with T2D animals ([6]; first set, cardiac tissue western blot, 2 pmol·kg−1·min−1 s.c., 6 weeks, n = 3): ≈ 55%; IC50 with insulin-degrading enzyme (IDE), higher than ANP [9]: 30 fold; resistance to NEP degradation [11]: resistant to NEP degradation
atrial natriuretic peptide [ANP] | 3 | reduced | reduced | reduced | without affecting the body weight | remained unchanged | ≈ 50% | ≈ 50% | ≈ 20% | ≈ 30% | restored this pathway | no noticeable effect | attenuated | no noticeable effect | ~1.5 | ~1.5 | ≈ 55% | ≈ 2.3 fold | no noticeable effect | increase in cardiac soluble collagen [12]: ≈ 25%; plasma ANP levels ([7]; second set, ELISA, n = 5-7): no noticeable effect
CCOC(=O)[C@H](C)C[C@@H](Cc1ccc(-c2ccccc2)cc1)NC(=O)CCC(=O)O [SACU, Sacubitril sodium] | – | reduced | reduced | reduced | without affecting the body weight | – | – | – | – | – | – | – | – | – | – | – | – | – | ≈ 50% | metabolic profile (blood glucose) ([2]; second set, T2D rats, SACU 18 mg·kg−1·day−1 in drinking water): same metabolic profiles as their counterparts; level of ERK1/2 phosphorylation relative to GAPDH ([6]; second set, antibody array, n = 4): decreased
